Data as given in PMC9768356 (iScience, 2022).

Experiments:
Areg = Areg protein in BMDMs; format: cell-based, mice; conditions: n = 4 per group
How it was run: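 BMDMs: bone marrow cells from mouse hind legs, erythrocytes lysed, grown in DMEM with 10% FBS and 10 ng/mL GM-CSF at 37°C and 5% CO2. Non-adherent cells replated after 24 h and cultured 7 days, medium changed every 3 days. Cells were infected with E. coli and harvested at 12 h. Iron-loading agent 100 μM for 20 h or iron chelator 100 μM for 12 h. Lysis in RIPA, BCA protein assay, 20 or 40 μg on 12% SDS-PAGE, PVDF. Anti-Areg 1:1000 with β-actin loading control (1:5000), HRP secondaries 1:5000, ECL detection. Supernatant Areg by ELISA. n = 4 per group.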

YAP = YAP activation in BMDMs; format: cell-based, mice; conditions: E. coli 12 h, n = 4 per group
How it was run: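 Bone marrow cells from Fpn^flox/flox or Fpn^LysM/LysM mice were erythrocyte-lysed and grown in DMEM/10% FBS with 10 ng/mL GM-CSF. Nonadherent cells were replated after 24 h and cultured 7 days, with medium changed every 3 days. Cells were infected with E. coli (12 h) with DFO (100 μM, 12 h). Lysates were blotted for P-YAP and YAP (1:1000 each) with a β-actin control (1:5000); n = 4.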

[1] = cited from earlier work

Molecule: ferric ammonium citrate
- production and secretion of Areg, Fpn^flox/flox BMDMs, FAC (Areg; Fpn^flox/flox BMDMs, E. coli 12 h, FAC 100 μM, 20 h): promoted the production and secretion of Areg
- activation of YAP signaling, Fpn^flox/flox BMDMs, FAC (YAP; Fpn^flox/flox BMDMs, FAC 100 μM, 20 h): significantly facilitated the activation of YAP signaling

Molecule: CC[C@H](C)[C@@H]1NC(=O)[C@@H](NC(=O)[C@@H](NC(=O)[C@@H]2CCCN2C(=O)[C@H](Cc2ccccc2)NC(=O)[C@H](Cc2c[nH]cn2)NC(=O)[C@@H](NC(=O)[C@@H](N)CC(=O)O)[C@@H](C)O)[C@@H](C)CC)CSSC[C@@H](C(=O)N[C@@H](CCCCN)C(=O)N[C@H](C(=O)O)[C@@H](C)O)NC(=O)[C@@H]2CSSC[C@@H]3NC(=O)[C@@H]4CSSC[C@H](NC(=O)[C@H](Cc5ccccc5)NC1=O)C(=O)N[C@@H](CSSC[C@H](NC(=O)[C@H](CCCCN)NC(=O)[C@H](CO)NC(=O)[C@H](CCCNC(=N)N)NC(=O)[C@H](Cc1c[nH]cn1)NC3=O)C(=O)NCC(=O)N[C@@H](CCSC)C(=O)N2)C(=O)NCC(=O)N4 [Hepcidin]
- prevention of bacterial dissemination ([1]; by limiting extracellular iron availability): prevent bacterial dissemination by limiting extracellular iron availability
- pharmacokinetics [1]: poor pharmacokinetics

Molecule: CC(=O)N(O)CCCCCNC(=O)CCC(=O)N(O)CCCCCNC(=O)CCC(=O)N(O)CCCCCN [DFO, desferrioxamine]
- protein levels of Areg, Fpn^LysM/LysM BMDMs, DFO (Areg; Fpn^LysM/LysM BMDMs, E. coli 12 h, DFO 100 μM, 12 h): decreased YAP activity and the protein levels of Areg
- protein levels of Areg, Fpn^flox/flox BMDMs, DFO (Areg; Fpn^flox/flox BMDMs, E. coli 12 h, DFO 100 μM, 12 h): decreased YAP activity and the protein levels of Areg
- YAP activity, Fpn^LysM/LysM BMDMs, DFO (YAP; Fpn^LysM/LysM BMDMs, DFO 100 μM, 12 h): decreased YAP activity
- YAP activity, Fpn^flox/flox BMDMs, DFO (YAP; Fpn^flox/flox BMDMs, DFO 100 μM, 12 h): decreased YAP activity

Molecule: verteporfin
- protein levels of macrophage-derived Areg (YAP inhibition) (Areg; BMDMs and supernatant, 12 h after E. coli infection): dramatically downregulated the protein levels of macrophage-derived Areg
